Key:
Format in all cases: cell-based
[1] = molecular target: T1, Excitatory amino acid transporter 3 (Homo sapiens, UniProt P43005); assay: Inhibition of [3H]-D-aspartate uptake at human EAAT3 expressed in HEK293 cells after 6 mins by scintillation counting
T1 sequence (P43005 whole entry): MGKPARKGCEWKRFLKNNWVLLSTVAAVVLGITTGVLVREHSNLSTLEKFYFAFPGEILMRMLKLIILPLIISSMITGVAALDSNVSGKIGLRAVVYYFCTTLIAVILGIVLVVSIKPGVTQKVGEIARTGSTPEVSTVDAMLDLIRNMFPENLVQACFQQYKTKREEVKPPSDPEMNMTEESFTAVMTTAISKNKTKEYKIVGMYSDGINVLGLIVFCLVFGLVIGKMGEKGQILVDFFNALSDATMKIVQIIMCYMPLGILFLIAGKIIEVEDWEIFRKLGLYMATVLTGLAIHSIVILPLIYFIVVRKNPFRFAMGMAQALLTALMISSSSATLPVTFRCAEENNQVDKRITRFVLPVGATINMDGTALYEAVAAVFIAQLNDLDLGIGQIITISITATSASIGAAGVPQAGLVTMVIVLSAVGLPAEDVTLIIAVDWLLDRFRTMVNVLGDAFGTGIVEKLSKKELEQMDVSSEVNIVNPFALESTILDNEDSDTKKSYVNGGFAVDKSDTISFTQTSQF
Method in brief: (§1)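 Each transporter subtype stably expressed in its own HEK293 cell line. Inhibitor potency measured as block of [³H]-D-aspartate uptake into these cells and reported as IC₅₀ values.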

[2] = molecular target: Excitatory amino acid transporter 1 (Homo sapiens, UniProt P43003); assay: Inhibition of [3H]-D-aspartate uptake at human EAAT1 expressed in HEK293 cells after 6 mins by scintillation counting; method in brief: as §1
Excitatory amino acid transporter 1, sequence (P43003 whole entry): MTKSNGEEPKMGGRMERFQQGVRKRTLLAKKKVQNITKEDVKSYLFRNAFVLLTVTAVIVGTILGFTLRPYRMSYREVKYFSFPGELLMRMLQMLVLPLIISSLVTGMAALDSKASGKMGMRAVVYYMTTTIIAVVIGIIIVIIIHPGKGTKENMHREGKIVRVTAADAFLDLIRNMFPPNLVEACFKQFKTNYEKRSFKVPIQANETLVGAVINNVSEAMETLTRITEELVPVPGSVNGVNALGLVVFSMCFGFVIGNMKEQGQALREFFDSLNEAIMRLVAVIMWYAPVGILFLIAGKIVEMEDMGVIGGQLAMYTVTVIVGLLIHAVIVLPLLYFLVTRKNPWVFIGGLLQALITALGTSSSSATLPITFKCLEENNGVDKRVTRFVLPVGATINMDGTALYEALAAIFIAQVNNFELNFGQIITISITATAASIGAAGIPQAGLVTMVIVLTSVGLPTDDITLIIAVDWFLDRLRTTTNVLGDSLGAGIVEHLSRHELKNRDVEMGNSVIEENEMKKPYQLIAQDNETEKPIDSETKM

[3] = molecular target: Excitatory amino acid transporter 2 (Homo sapiens, UniProt P43004); assay: Inhibition of [3H]-D-aspartate uptake at human EAAT2 expressed in HEK293 cells after 6 mins by scintillation counting; method in brief: as §1
Excitatory amino acid transporter 2, sequence (P43004 whole entry): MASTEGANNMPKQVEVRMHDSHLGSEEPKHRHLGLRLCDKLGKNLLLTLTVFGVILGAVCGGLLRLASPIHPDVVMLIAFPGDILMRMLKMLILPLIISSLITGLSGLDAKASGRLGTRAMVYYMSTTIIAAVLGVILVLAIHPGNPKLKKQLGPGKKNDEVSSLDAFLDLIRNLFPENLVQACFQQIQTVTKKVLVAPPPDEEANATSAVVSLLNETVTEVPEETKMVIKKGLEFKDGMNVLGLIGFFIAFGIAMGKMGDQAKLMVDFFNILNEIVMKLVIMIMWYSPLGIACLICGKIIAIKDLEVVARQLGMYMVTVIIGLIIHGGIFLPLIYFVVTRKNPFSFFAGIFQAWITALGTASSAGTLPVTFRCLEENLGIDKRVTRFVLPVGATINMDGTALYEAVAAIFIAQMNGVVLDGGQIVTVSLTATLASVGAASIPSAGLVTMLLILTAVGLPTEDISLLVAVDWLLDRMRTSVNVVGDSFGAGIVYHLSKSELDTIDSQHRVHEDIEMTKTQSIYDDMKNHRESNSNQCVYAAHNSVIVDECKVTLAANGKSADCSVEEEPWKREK

SMILES | IC50 [1] | IC50 ([2]; read-out: IC50) | IC50 ([2]; read-out: pIC50 (converted)) | IC50 [3]
COc1ccc2c(C)c(-c3ccc(C4C(C#N)=C(N)OC5=C4C(=O)CC(c4ccccc4)C5)cc3)c(=O)oc2c1 (stereo not drawn) | > 300 µM | > 300 µM | > 316 µM | > 300 µM
COc1ccc2c(C3C(C#N)=C(N)OC4=C3C(=O)CC(c3ccccc3)C4)cc(=O)oc2c1 (stereo not drawn) | > 300 µM | > 300 µM | > 316 µM | > 300 µM
COc1ccc2c(C3CC(=O)C4=C(C3)OC(N)=C(C#N)C4C)cc(=O)oc2c1 (stereo not drawn) | > 300 µM | 17 µM | 16.2 µM | > 300 µM
CCN(CC)c1ccc2c(C)c(-c3ccc(C4C(C#N)=C(N)OC5=C4C(=O)CC(c4ccccc4)C5)cc3)c(=O)oc2c1 (stereo not drawn) | > 300 µM | > 300 µM | > 316 µM | > 300 µM
CCN(CC)c1ccc2c(C3C(C#N)=C(N)OC4=C3C(=O)CC(c3cccc5ccccc35)C4)cc(=O)oc2c1 (stereo not drawn) | > 300 µM | > 300 µM | > 316 µM | > 300 µM
CCN(CC)c1ccc2c(C3CC(=O)C4=C(C3)OC(N)=C(C#N)C4C)cc(=O)oc2c1 (stereo not drawn) | > 300 µM | 14 µM |  | > 300 µM
